# Screening results from PubChem.
# This is a sample that favours compounds with a hit; in the whole collection about 4.8% have one here.
# PAFAH2 FP inh = PAFAH2 enzyme inhibitors, primary screen, biochemical, fluorescence polarization, human; inhibition, % at 3.39 µM; actives 0.99% (n = 340,000); AID 492956, 2010; recombinant PAFAH2, FP-rhodamine activity probe;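 active means inhibition above the mean over all tested compounds plus 3 SD, cut at about 30% in these data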;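 further: inhibitors block probe labeling of enzyme so polarization drops; 0% = enzyme with DMSO and 100% = wells lacking PAFAH2 protein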
# UCH37 DUB inh = inhibitors of human UCH37 deubiquitinase, primary screen, biochemical, Ub-AMC cleavage, fluorescence | Ubiquitin carboxyl-terminal hydrolase isozyme L5 (Homo sapiens), Q9Y5K5 | purified proteasome/UCH37 | inhibition, % (concentration not given with the values) | actives 0.33% (n = 330,000);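 active means mean inhibition over replicate wells above about 20%, limit read from the data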;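 further: 0% = compound-free wells with enzyme and 100% = wells lacking proteasome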
# Target sequence (Q9Y5K5 whole entry, looked up): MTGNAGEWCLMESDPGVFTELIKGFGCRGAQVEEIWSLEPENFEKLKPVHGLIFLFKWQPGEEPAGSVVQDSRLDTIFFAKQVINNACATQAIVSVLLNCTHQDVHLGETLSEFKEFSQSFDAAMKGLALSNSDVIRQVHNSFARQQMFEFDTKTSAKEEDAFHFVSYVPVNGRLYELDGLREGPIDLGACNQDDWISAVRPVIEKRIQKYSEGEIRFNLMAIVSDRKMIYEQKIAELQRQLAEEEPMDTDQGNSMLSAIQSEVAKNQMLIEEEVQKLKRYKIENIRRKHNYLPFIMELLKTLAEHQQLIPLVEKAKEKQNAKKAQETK
#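 System: Proteasome-associated human UCH37 deubiquitinase; Input: 0.15 nM proteasome in added enzyme buffer; Also added: Ub-AMC substrate from 1 µM stock; Incubation: 30 min compound-proteasome preincubation then 25 min substrate reaction, room temperature; Detection: fluorescence, ex 355 nm, em 460 nm; Read-out: % inhibition of Ub-AMC cleavage fluorescence; Benchmarks: no-proteasome and no-compound wells.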
# pPAFAH inh = pPAFAH enzyme inhibitors, primary screen, biochemical, fluorescence polarization, human. inhibition, % at 3.39 µM. Platelet-activating factor acetylhydrolase (Homo sapiens), Q13093. actives 1.5% (n = 330,000). recombinant pPAFAH, FP-rhodamine probe fluorescence polarization;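 active means inhibition above the mean inhibition across the screen plus 3 SD, cut at about 25% in these data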;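 further: inhibitors block binding of the rhodamine activity-based probe so polarization drops; 0% = enzyme with DMSO and 100% = wells lacking pPAFAH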
# NR3A LBD binder = binders of NR3A ligand-binding domain, primary screen, biophysical, differential scanning fluorimetry, uHTS; actives 2.5% (n = 340,000); AID 1259313, 2017; Glutamate receptor ionotropic, NMDA 3A (GRIN3A) ligand-binding domain; NR3A LBD differential scanning fluorimetry, Tm shift; 0% = protein alone, 100% = glycine-bound protein; Tm shift relative to glycine control, % at 25 µM;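 active means melting temperature shift of at least 10% of the positive control shift, at one fixed dose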
# PAFAH1B2 inh = PAFAH1B2 enzyme inhibitors, primary screen, biochemical, fluorescence polarization, human. AID 492953, 2010. Platelet-activating factor acetylhydrolase IB subunit alpha2 (Homo sapiens), P68402. actives 1.2% (n = 340,000). recombinant PAFAH1B2, FP-rhodamine activity probe. inhibition, % at 3.39 µM;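 active means inhibition above the mean of all tested compounds plus 3 SD, cut at about 24% in these data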;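 further: 0% = enzyme with DMSO and 100% = wells lacking PAFAH1B2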
# Target sequence (P68402 whole entry, looked up): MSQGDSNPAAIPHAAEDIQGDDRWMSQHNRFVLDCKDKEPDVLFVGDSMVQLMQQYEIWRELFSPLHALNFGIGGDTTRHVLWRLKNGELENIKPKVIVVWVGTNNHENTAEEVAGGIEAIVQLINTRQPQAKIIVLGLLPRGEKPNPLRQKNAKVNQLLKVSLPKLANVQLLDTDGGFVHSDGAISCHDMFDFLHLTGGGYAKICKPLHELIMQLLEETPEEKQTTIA
# PAFAH1B3 inh = PAFAH1B3 enzyme inhibitors, primary screen, biochemical, fluorescence polarization, human; Platelet-activating factor acetylhydrolase IB subunit alpha1 (Homo sapiens), Q15102; recombinant PAFAH1B3, FP-rhodamine probe; actives 0.28% (n = 340,000); inhibition, % at 3.39 µM;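 active means inhibition above the screen-wide average of all tested compounds plus 3 SD, cut at about 25% in these data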;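 further: 0% = enzyme with DMSO only and 100% = wells lacking PAFAH1B3 protein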
# Numbers without * were called inactive; . = no result shown.
SMILES,PAFAH2 FP inh,UCH37 DUB inh,pPAFAH inh,NR3A LBD binder,PAFAH1B2 inh,PAFAH1B3 inh
Oc1cccc2ccc(/C=C/c3ccccc3Br)nc12,3,-1,-4,14*,2,0
Cc1ccc(S(=O)(=O)N2CCN(CC(=O)Nc3ccccc3Cl)CC2)cc1,-1,2,2,1,8,4
COc1ccc(/C=C2/SC(=S)N(CC(=O)O)C2=O)cc1OCc1ccc(Cl)cc1,-2,18,-2,-2,12,2
O=C(NN=Cc1ccc(N2CCCC2)c([N+](=O)[O-])c1)c1cccnc1,.,21*,.,.,.,.
CC(=O)NCC(=O)N(C)C(C(=O)Nc1ccc2c(c1)OCCO2)c1ccc(C)cc1 (stereo not given),5,5,1,0,4,7
O=C(Nc1ccc(N2C(=O)C3C4C=CC(C4)C3C2=O)cc1)Nc1nnc(C(F)(F)F)s1 (stereo not given),4,-1,0,20*,-2,0
COc1ccc(S(=O)(=O)N(CCCN2CCOCC2)Cc2cccc(OC)c2OC)cc1,-5,5,-2,2,-1,8
O=C(CCC(=O)Nc1ccc(F)cc1)NN=Cc1ccncc1,.,-1,.,.,.,.
Cc1ccc(C=NNc2cc(C)nc(N3CCOCC3)n2)cc1,.,5,.,.,.,.
CCc1cccc(NC(=O)c2ccc(NS(=O)(=O)c3c(C)noc3C)cc2)c1,6,3,29*,29*,5,7
O=C(Nc1ccc(S(=O)(=O)N2CCOCC2)cc1)c1ccc(F)cc1,3,5,-3,38*,0,4
CCOc1cccc(C(=O)Nc2cccc(C(C)=O)c2)c1,0,0,-4,-43,0,2
Cc1ccc(NS(=O)(=O)c2ccc3c(c2)NC(=O)CCS3)c(C)c1,9,5,30*,0,13,8
O=C(Nc1ccc(Oc2ncnc3cc(Cl)ccc23)nc1)Nc1cccc(C(F)(F)F)c1,-6,3,-1,98*,1,-4
CC(=O)c1c(OCC(=O)O)ccc2c(C)cc(=O)oc12,12,-7,-1,-15,1,-2
O=C(Nc1cc(Br)c(O)c(Br)c1)c1cccc(NC(=O)c2ccco2)c1,6,6,13,23*,4,6
O=C(COc1ccc(Br)cc1)NC(=S)Nc1ccccc1N1CCOCC1,-10,4,2,-5,26*,9
N#Cc1c(N(CCO)CCO)nc(N)c2c(N)nc3c(c12)CC(=O)N3Cc1cccs1,12,-115,26*,-2,8,12
CC(C)(C)C1CCc2c(sc(NC(=O)C3CC=CCC3C(=O)O)c2C#N)C1 (stereo not given),12,-1,31*,-7,59*,10
O=c1c(=Cc2ccco2)sc2n1CN(c1cccc(Br)c1)CN=2,.,1,.,.,.,.
O=C1C2=C(c3ccccc31)[N+](=O)C1CCCCC1N2[O-] (stereo not given),17,27*,2,0,0,3
C#CCOCCOCCOCCNc1nc(N2CCN(C(=O)Cn3cc(CC(C)O)nn3)CC2)nc(N2CCN(C(=O)[C@H]([C@@H](C)O)n3cc(CCCCN)nn3)CC2)n1 (stereo not given in full),-4,-1,.,0,-1,7
CCNCc1nc2cc(OC)c(OC)cc2c(=O)[nH]1,1,1,-5,3,-1,5
Cc1ncc(CO)c(C=NNC(=O)c2cccc(S(=O)(=O)N3CCCC3)c2)c1O,.,-78,.,.,.,.
O=C(COc1ccc(C=NNC(=O)c2ccccc2)cc1)Nc1ccc([N+](=O)[O-])cc1,.,3,.,.,.,.
SMILES,PAFAH2 FP inh,UCH37 DUB inh,pPAFAH inh,NR3A LBD binder,PAFAH1B2 inh,PAFAH1B3 inh
Cc1ccc(-c2nc(Nc3ccc(N4CCOCC4)cc3)c3ccccc3n2)cc1,.,.,20,7,.,.
Cc1nc2c(S(=O)(=O)c3ccccc3)cnn2c(C)c1C,3,-19,10,-2,3,5
c1ccc(Cn2nnnc2C(c2cccs2)N2CCc3ccccc3C2)cc1 (stereo not given),7,2,4,16*,6,9
CC(=NNC(=O)c1ccc(C)s1)c1cccc(NC(=O)c2ccoc2C)c1,.,8,.,.,.,.
O=C(CCCCC(=O)NN=Cc1ccccc1O)NN=Cc1ccccc1O,3,0,.,35*,3,8
COc1ccc2c(c1)oc(=O)c1ccccc12,-6,-165,10,-3,4,1
O=C(NCCc1c[nH]c2ccccc12)c1cc(Cl)c2c(c1)OCO2,15,-1,1,30*,7,0
CC(=O)c1c(N2CCN(C)CC2)nc(=S)n(Cc2ccccc2)c1C,0,2,2,10*,0,4
N#C/C(=N\Nc1cccc(Cl)c1)C(=O)c1ccccc1,22,.,26*,3,2,-3
O=C(/C=C/c1ccc([N+](=O)[O-])cc1)Nc1cccc(C(=O)Nc2ccccc2C(=O)O)c1,0,11,-6,17*,0,16
N#C/C(=C\c1ccc(-c2ccc([N+](=O)[O-])cc2)o1)C(=O)Nc1nc(-c2cccs2)cs1,12,10,17,-1,4,4
COc1cccc(/C=N/NC(=O)c2ccc(OCc3cccc(Br)c3)cc2)c1,-52,.,-17,29*,-28,-44
COc1ccccc1N=c1oc2cc(O)ccc2cc1C(=O)NCC1CCCO1 (stereo not given),0,-240,26*,-15,1,7
Cc1csc(NC(=O)Nc2cccc(Cl)c2)n1,10,3,-3,28*,1,3
COc1cc(C=NNC(=O)c2ccc(Cl)c(S(N)(=O)=O)c2)ccc1OCC(N)=O,.,-12,.,.,.,.
CCNC(=S)NN=Cc1sc(N2CCCCC2)nc1-c1cccs1,.,-1,.,.,.,.
Fc1ccc(-c2c[nH]c(=S)n2Cc2ccccc2)cc1,4,4,-1,-3,27*,8
Cn1ccnc1C(=NNC(=O)c1ccccc1)c1cccc([N+](=O)[O-])c1,.,4,.,.,.,.
O=C(O)c1cccc(-c2ccc(C=NNC(=O)C3COc4ccccc4O3)o2)c1 (stereo not given),.,0,.,.,.,.
COc1ccccc1C(=O)Nc1ccc(C(=O)/C=C/c2cccs2)cc1,-22,2,-9,11*,-8,-10
COc1ccc(C(C)=NNS(=O)(=O)c2ccccc2)cc1OC,.,4,.,.,.,.
C#CCOCCOCCOCCNc1nc(N2CCN(C(=O)CCCCCCCCCCNC(=O)[C@H]([C@@H](C)CC)n3cc(CCCCN=C(N)N)nn3)CC2)nc(N2CCN(C(=O)CCCCCCCCCCNC(=O)[C@H](CCCCN)n3cc(C[C@@H](C)CC)nn3)CC2)n1,.,.,-5,.,.,.
O=C(CN1CCN(S(=O)(=O)c2ccc(Cl)cc2)CC1)NC1CC1,0,4,-4,-4,29*,-3
CC1(C)CNc2cc([N+](=O)[O-])ccc2S1,1,26*,0,-1,4,-3
